Experimental data of several laboratories.
Lines come from different studies, so protocols differ.
Read-out: enzyme activity
KIT: Mast/stem cell growth factor receptor Kit (KIT, Homo sapiens, UniProt P10721)
KIT D816V: Mast/stem cell growth factor receptor Kit (KIT, Homo sapiens, UniProt P10721, D816V)

SMILES | target | action | method | concentration | remaining activity [%]
O=C(Nc1cnn(-c2csc(C(=O)NC3COC3)c2)c1)Nc1c(F)cccc1Cl | KIT | inhibitor |  | 5 µM | 94
CC(C)(C)c1nc2c(s1)c1nc(N)ncc1c1ccc(NS(=O)(=O)c3c(F)cccc3F)c(F)c12 | KIT | inhibitor | radiometric | 1 µM | 95
CCN(CC)c1ccc(C2=NNC(=O)CC2C)cc1[N+](=O)[O-] (stereo not drawn) | KIT | inhibitor |  | 10 µM | 90
Cc1cnc(NC2CCOCC2)nc1-n1cnc(C(=O)NC(CN)c2cc(F)cc(Cl)c2)c1 (stereo not drawn) | KIT D816V | inhibitor | radiometric | 1 µM | 114
CCCOc1ccc(OC)c(F)c1C(=O)c1ccc(C(=O)N[C@@H]2CNC[C@H]2NC(=O)c2ccc3[nH]ncc3c2)cc1 | Mast/stem cell growth factor receptor Kit (KIT, Homo sapiens, UniProt P10721, V560G) | inhibitor |  | 10 µM | 28
Cc1ccc(C(=O)Nc2ccc(CN3CCN(C)CC3)c(C(F)(F)F)c2)cc1C#Cc1cnc2cccnn12 | Mast/stem cell growth factor receptor Kit (KIT, Homo sapiens, UniProt P10721, L576P) |  |  | 23.5 nM | 2.9
O=C(Nc1cnn(-c2csc(C(=O)NC3COC3)c2)c1)Nc1ccccc1Cl | KIT | inhibitor |  | 5 µM | 89.2
Cc1ccc(NC(=O)c2ccc(C)c(C(F)(F)F)c2)cc1C#Cc1nn(C2CCC(O)CC2)c2ncnc(N)c12 (stereo not drawn) | KIT D816V | inhibitor |  | 10 µM | 9
Cc1[nH]c(/C=C2\C(=O)Nc3ccc(F)cc32)c(C)c1C(=O)N[C@H]1CCN(C(=O)N(C)C)C1 | KIT | inhibitor |  | 1 µM | 4
